Laboratory results published in ChEMBL document CHEMBL2331335, “Synthesis of hemslecin A derivatives: a new class of hepatitis B virus inhibitors” (Bioorg Med Chem Lett, 2013).
pIC50: −log10 of the molar value.

Columns and labels:
[1] = Selectivity index, ratio of CC50 for human HepG2.2.15 cells to IC50 for HBV infected in human HepG2.2.15 cells assessed as inhibition of viral DNA replication; type: functional
How it was run: (§1)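 Selectivity index was calculated as CC50 (HepG 2.2.15 cytotoxicity) divided by IC50 for the given marker (HBV DNA replication, HBeAg or HBsAg), all measured in HepG 2.2.15 cells.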

[2] = Cytotoxicity against human HepG2.2.15 cells; type: cell-based, HepG2 2.2.15
How it was run: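 Cytotoxicity was tested in HepG 2.2.15 cells alongside the anti-HBV assay. CC50 was taken as the compound concentration required to destroy 50% of the cells.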

Hepatitis B virus [3] = experiment: Antiviral activity against HBV infected in human HepG2.2.15 cells assessed as inhibition of viral DNA replication; type: functional, organism-based; conditions: HepG2 2.2.15
How it was run: (§2)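 Assayed in HBV-producing HepG 2.2.15 cells, with tenofovir as positive control. HBsAg, HBeAg and HBV DNA replication were each measured, and IC50 was taken as the compound concentration giving 50% inhibition of the given marker.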

Hepatitis B virus [4] = experiment: Antiviral activity against HBV infected in human HepG2.2.15 cells assessed as inhibition of viral e antigen production; type: functional, organism-based; conditions: HepG2 2.2.15; how it was run: as §2
Hepatitis B virus [5] = experiment: Antiviral activity against HBV infected in human HepG2.2.15 cells assessed as inhibition of viral surface antigen production; type: functional, organism-based; conditions: HepG2 2.2.15; how it was run: as §2
[6] = Selectivity index, ratio of CC50 for human HepG2.2.15 cells to IC50 for HBV infected in human HepG2.2.15 cells assessed as inhibition of viral surface antigen production; type: functional; how it was run: as §1
[7] = Selectivity index, ratio of CC50 for human HepG2.2.15 cells to IC50 for HBV infected in human HepG2.2.15 cells assessed as inhibition of viral e antigen production; type: functional; how it was run: as §1

Row | SMILES | Ratio CC50/IC50 [1] | CC50 [2] | pIC50 (Hepatitis B virus [3]) | pIC50 (Hepatitis B virus [4]) | pIC50 (Hepatitis B virus [5]) | Ratio CC50/IC50 [6] | Ratio CC50/IC50 [7]
1 | COc1cccc(/C=C/C(=O)O[C@H]2C[C@@H]3C(=CC[C@@H]4[C@@]3(C)C(=O)C[C@]3(C)[C@@H]([C@@](C)(O)C(=O)CCC(C)(C)OC(C)=O)[C@H](OC(=O)/C=C/c5cccc(OC)c5)C[C@@]43C)C(C)(C)[C@@H]2OC(=O)/C=C/c2cccc(OC)c2)c1 | >14 | > 719 µM | 4.29 | < 3.14 | < 3.14 |  | 
2 | CCOCC(=O)O[C@H]1C[C@@H]2C(=CC[C@@H]3[C@@]2(C)C(=O)C[C@]2(C)[C@@H]([C@@](C)(O)C(=O)CCC(C)(C)OC(=O)COCC)[C@H](OC(=O)COCC)C[C@@]32C)C(C)(C)[C@@H]1OC(=O)COCC | >17.8 | > 1450 µM | 4.09 | < 2.84 | 3.65 | >6.4 | 
3 | CC(=O)OC(C)(C)CCC(=O)[C@](C)(O)[C@H]1[C@H](O)C[C@@]2(C)[C@@H]3C[C@@H](O)[C@]4(OC(=O)c5cccc(Cl)c5)[C@@H](C[C@H](O)[C@@H](O)C4(C)C)[C@]3(C)C(=O)C[C@]12C | 50.9 | 366 µM | 5.14 | 4.51 | 4.62 | 15.3 | 11.9
4 | CC(=O)OC(C)(C)CCC(=O)[C@](C)(O)[C@H]1[C@H](O)C[C@@]2(C)[C@@H]3CC=C4[C@@H](C[C@H](O)[C@@H](O)C4(C)C)[C@]3(C)C(=O)C[C@]12C [HEMSLECIN A] | 5.8 | 66.2 µM | 4.94 | < 4.18 | < 4.18 | <1 | <1
5 | CCOCC(=O)O[C@H]1C[C@@H]2C(=CC[C@@H]3[C@@]2(C)C(=O)C[C@]2(C)[C@@H]([C@@](C)(O)C(=O)CCC(C)(C)O)[C@H](OC(=O)COCC)C[C@@]32C)C(C)(C)[C@@H]1OC(=O)COCC | 2.2 | 184 µM | 4.07 | < 3.73 | 3.99 | 1.8 | <1
6 | CCC(=O)O[C@H]1C[C@@H]2C(=CC[C@@H]3[C@@]2(C)C(=O)C[C@]2(C)[C@@H]([C@@](C)(O)C(=O)CCC(C)(C)OC(C)=O)[C@H](O)C[C@@]32C)C(C)(C)[C@@H]1OC(=O)CC | >83.4 | > 596 µM | 5.14 | 3.22 | 5.00 | >60 | >1
7 | CCCC(=O)O[C@H]1C[C@H]2[C@]3(C)C(=O)C[C@]4(C)[C@@H]([C@@](C)(O)C(=O)CCC(C)(C)OC(C)=O)[C@H](OC(=O)CCC)C[C@@]4(C)[C@@H]3C[C@H]3O[C@]32C(C)(C)[C@@H]1OC(=O)CCC |  | > 618 µM | < 3.21 | 3.40 | < 3.21 |  | >2
8 | C[C@H](Cn1cnc2c(N)ncnc21)OCP(=O)(O)O [TENOFOVIR ANHYDROUS] | >3571.4 | > 1740 µM | 6.31 |  | 2.80 | >1.1 | >1.5
9 | CC(=O)O[C@H]1C[C@H]2[C@]3(C)C(=O)C[C@]4(C)[C@@H]([C@@](C)(O)C(=O)CCC(C)(C)OC(C)=O)[C@H](OC(C)=O)C[C@@]4(C)[C@@H]3C[C@H]3O[C@]32C(C)(C)[C@@H]1OC(C)=O |  | > 961 µM | < 3.02 | < 3.02 | < 3.02 |  | 
10 | CCOCC(=O)O[C@H]1C[C@H]2[C@]3(C)C(=O)C[C@]4(C)[C@@H]([C@@](C)(O)C(=O)CCC(C)(C)OC(C)=O)[C@H](OC(=O)COCC)C[C@@]4(C)[C@@H]3C[C@H]3O[C@]32C(C)(C)[C@@H]1OC(=O)COCC |  | > 633 µM | < 3.20 | < 3.20 | < 3.20 |  | 
11 | CCC(=O)O[C@H]1C[C@@H]2C(=CC[C@@H]3[C@@]2(C)C(=O)C[C@]2(C)[C@@H]([C@@](C)(O)C(=O)CCC(C)(C)OC(C)=O)[C@H](OC(C)=O)C[C@@]32C)C(C)(C)[C@@H]1OC(=O)CC | >34.2 | > 650 µM | 4.72 | < 3.19 | < 3.19 |  | 
12 | CC(=O)OC(C)(C)CCC(=O)[C@](C)(O)[C@H]1[C@H](O)C[C@@]2(C)[C@@H]3C[C@H]4O[C@@]45[C@@H](C[C@H](O)[C@@H](O)C5(C)C)[C@]3(C)C(=O)C[C@]12C | >150.5 | > 1740 µM | 4.94 | < 2.76 | < 2.76 |  | 
13 | COCC(=O)O[C@H]1C[C@H]2[C@]3(C)C(=O)C[C@]4(C)[C@@H]([C@@](C)(O)C(=O)CCC(C)(C)OC(C)=O)[C@H](OC(=O)COC)C[C@@]4(C)[C@@H]3C[C@H]3O[C@]32C(C)(C)[C@@H]1OC(=O)COC |  | > 1110 µM | < 2.95 | 3.23 | < 2.95 |  | >1.9
14 | CCC(=O)O[C@H]1C[C@@H]2C(=CC[C@@H]3[C@@]2(C)C(=O)C[C@]2(C)[C@@H]([C@@](C)(O)C(=O)CCC(C)(C)OC(C)=O)[C@H](O)C[C@@]32C)C(C)(C)[C@@H]1O |  | 126 µM | 5.33 | 4.84 | 4.81 | 8.1 | 8.7
15 | COCC(=O)O[C@H]1C[C@H]2[C@]3(C)C(=O)C[C@]4(C)[C@@H]([C@@](C)(O)C(=O)CCC(C)(C)OC(C)=O)[C@H](OC(=O)COC)C[C@@]4(C)[C@@H]3C[C@@H](O)[C@@]2(OC(=O)c2cccc(Cl)c2)C(C)(C)[C@@H]1OC(=O)COC |  | > 1740 µM | < 2.76 | < 2.76 | < 2.76 |  | 
16 | CCC(=O)O[C@H]1C[C@H]2[C@]3(C)C(=O)C[C@]4(C)[C@@H]([C@@](C)(O)C(=O)CCC(C)(C)OC(C)=O)[C@H](OC(=O)CC)C[C@@]4(C)[C@@H]3C[C@H]3O[C@]32C(C)(C)[C@@H]1OC(=O)CC |  | > 1670 µM | < 2.78 | < 2.78 | 3.11 | >2.2 | 
17 | CC(=O)O[C@H]1C[C@@H]2C(=CC[C@@H]3[C@@]2(C)C(=O)C[C@]2(C)[C@@H]([C@@](C)(O)C(=O)CCC(C)(C)OC(C)=O)[C@H](OC(C)=O)C[C@@]32C)C(C)(C)[C@@H]1OC(C)=O | >46.6 | > 807 µM | 4.76 | < 3.09 | < 3.09 |  | 
18 | CCOCC(=O)O[C@H]1C[C@H]2[C@]3(C)C(=O)C[C@]4(C)[C@@H]([C@@](C)(O)C(=O)CCC(C)(C)OC(C)=O)[C@H](OC(=O)COCC)C[C@@]4(C)[C@@H]3C[C@@H](O)[C@@]2(OC(=O)c2cccc(Cl)c2)C(C)(C)[C@@H]1OC(=O)COCC |  | > 710 µM | < 3.15 | < 3.15 | < 3.15 |  | 
19 | CC(=O)O[C@H]1C[C@H]2[C@]3(C)C(=O)C[C@]4(C)[C@@H]([C@@](C)(O)C(=O)CCC(C)(C)OC(C)=O)[C@H](OC(C)=O)C[C@@]4(C)[C@@H]3C[C@@H](O)[C@@]2(OC(=O)c2cccc(Cl)c2)C(C)(C)[C@@H]1OC(C)=O |  | > 1050 µM | < 2.98 | 3.49 | 3.75 | >5.9 | >3.2
20 | CCOCC(=O)O[C@H]1C[C@@H]2C(=CC[C@@H]3[C@@]2(C)C(=O)C[C@]2(C)[C@@H]([C@@](C)(O)C(=O)CCC(C)(C)OC(C)=O)[C@H](OC(=O)COCC)C[C@@]32C)C(C)(C)[C@@H]1OC(=O)COCC | >55.8 | > 560 µM | 5.00 | < 3.25 | < 3.25 |  | 
